# Test results from ChEMBL document CHEMBL4265954, “Discovery of potent liver-selective stearoyl-CoA desaturase-1 (SCD1) inhibitors, thiazole-4-acetic acid derivatives, for the treatment of diabetes, hepatic steatosis, and obesity” (Eur J Med Chem, 2018).
# What was measured:
# [1] = target: Cytochrome P450 3A4 (Homo sapiens, UniProt P08684); experiment: Inhibition of CYP3A4 (unknown origin); type: ADME
# [2] = Toxicity in Sprague-Dawley rat administered orally once daily for 2 weeks; type: organism-based; conditions: in vivo, po
# Method in brief: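 Male Sprague Dawley rats, 6 weeks old (5 per group), were dosed orally once daily for 2 weeks at 100 or 1000 mg/kg as a suspension in 0.5% methylcellulose; controls received vehicle. Readouts: clinical observations, body weight, food consumption, ophthalmoscopy in week 2, and terminal necropsy, hematology, clinical chemistry, organ weights and histopathology. Plasma levels were measured 24 h post-dose on days 1, 5 and 10.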
# [3] = tested on: Mus musculus; experiment: Ex vivo inhibition of SCD1 in C57BL/6J mouse liver assessed as residual activity at 1 mg/kg, po treated for 6 hrs followed by incubation with [14C]stearoyl-CoA substrate for 10 mins by TLC assay relative to control; type: functional
# Method in brief: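 Male 6-week-old C57BL/6J mice dosed orally as a suspension in 0.5% methylcellulose. Liver or eyelid was taken 6 or 24 h later and homogenized in 100 mM Tris-HCl pH 7.4 with 0.25 M sucrose. S9 was obtained at 10,000 × g, 4 °C. S9 was incubated with [14C]stearoyl-CoA, NADH, MgCl2 and cytochrome b5 at room temperature, 10 min for liver and 30 min for eyelid. Lipids were saponified and run on AgNO3 TLC to quantify stearate and oleate. Result is % of vehicle control.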
# [4] = target: Cytochrome P450 2C9 (Homo sapiens, UniProt P11712); experiment: Inhibition of CYP2C9 (unknown origin); type: ADME
# Cytochrome P450 2C9, sequence (P11712 whole entry): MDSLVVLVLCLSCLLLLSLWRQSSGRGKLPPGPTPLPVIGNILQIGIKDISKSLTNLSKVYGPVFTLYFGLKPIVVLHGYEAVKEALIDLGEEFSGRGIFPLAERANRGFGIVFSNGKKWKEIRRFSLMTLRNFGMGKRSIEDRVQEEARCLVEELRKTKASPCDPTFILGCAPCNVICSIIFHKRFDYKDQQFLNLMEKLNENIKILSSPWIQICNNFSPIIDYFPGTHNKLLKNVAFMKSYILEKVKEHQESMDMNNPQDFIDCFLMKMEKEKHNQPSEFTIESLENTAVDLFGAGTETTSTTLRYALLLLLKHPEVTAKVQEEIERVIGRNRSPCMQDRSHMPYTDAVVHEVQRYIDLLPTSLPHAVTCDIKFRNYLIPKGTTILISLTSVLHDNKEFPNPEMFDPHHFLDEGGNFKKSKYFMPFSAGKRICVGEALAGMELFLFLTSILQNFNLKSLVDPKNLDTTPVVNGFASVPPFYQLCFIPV
# [5] = Drug uptake in high sucrose diet Sprague-Dawley rat eyelid at 10 mg/kg, po treated after 6 hrs; type: ADME, organism-based; conditions: read-out: Drug uptake
# Method in brief: (§1)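 Sprague-Dawley rats on a high sucrose diet, given a single oral 10 mg/kg dose. Plasma, liver and eyelid drug concentrations were measured 6 h later, n=3. Liver/eyelid ratio was taken from the tissue concentrations.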
# [6] = target: T1, Cytochrome P450 2A6 (Homo sapiens, UniProt P11509); experiment: Inhibition of CYP2A6 (unknown origin); type: ADME
# T1 sequence (P11509 whole entry): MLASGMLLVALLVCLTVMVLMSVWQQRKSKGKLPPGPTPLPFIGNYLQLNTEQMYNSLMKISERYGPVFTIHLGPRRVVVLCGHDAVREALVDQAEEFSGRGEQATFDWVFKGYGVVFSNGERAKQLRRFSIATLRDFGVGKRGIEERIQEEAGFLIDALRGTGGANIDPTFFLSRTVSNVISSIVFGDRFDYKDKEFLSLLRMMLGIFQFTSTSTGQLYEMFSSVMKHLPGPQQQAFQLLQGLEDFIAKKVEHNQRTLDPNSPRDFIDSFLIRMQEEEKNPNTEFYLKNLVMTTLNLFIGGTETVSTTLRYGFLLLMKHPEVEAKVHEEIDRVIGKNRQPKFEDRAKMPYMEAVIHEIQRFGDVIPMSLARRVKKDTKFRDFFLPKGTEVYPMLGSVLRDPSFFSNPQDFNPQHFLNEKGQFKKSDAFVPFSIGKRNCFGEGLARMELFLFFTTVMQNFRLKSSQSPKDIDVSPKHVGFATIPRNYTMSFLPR
# [7] = Total clearance in Sprague-Dawley rat at 1 mg/kg, iv; type: ADME, organism-based; conditions: in vivo
# Method in brief: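 Single intravenous dose of 1 mg/kg, with a parallel oral arm at 10 mg/kg, given to two male animals per species: C57BL/6J mice and Sprague Dawley rats. Total body clearance was derived from the plasma concentration–time profile of the compound.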
# [8] = target: Cytochrome P450 2D6 (Homo sapiens, UniProt P10635); experiment: Inhibition of CYP2D6 (unknown origin); type: ADME
# Cytochrome P450 2D6, sequence (P10635 whole entry): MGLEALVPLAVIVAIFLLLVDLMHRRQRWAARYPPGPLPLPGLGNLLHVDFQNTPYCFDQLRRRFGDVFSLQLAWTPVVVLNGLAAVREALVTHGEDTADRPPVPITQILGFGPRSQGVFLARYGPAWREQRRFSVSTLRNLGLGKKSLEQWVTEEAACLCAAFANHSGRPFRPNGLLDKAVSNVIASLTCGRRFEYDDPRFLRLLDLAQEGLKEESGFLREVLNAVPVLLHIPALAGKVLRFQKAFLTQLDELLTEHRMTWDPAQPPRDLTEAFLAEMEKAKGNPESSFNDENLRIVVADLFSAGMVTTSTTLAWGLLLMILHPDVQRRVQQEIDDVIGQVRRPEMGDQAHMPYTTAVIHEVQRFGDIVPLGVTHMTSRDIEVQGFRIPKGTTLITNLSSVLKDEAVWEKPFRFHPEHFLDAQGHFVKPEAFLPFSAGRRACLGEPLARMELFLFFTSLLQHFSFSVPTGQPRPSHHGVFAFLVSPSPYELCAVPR
# [9] = AUC in Sprague-Dawley rat at 100 mg/kg, po; type: ADME, organism-based; conditions: in vivo
# Method in brief: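 Male 6-week-old SD rats, 5 per group, dosed orally once daily for 2 weeks as a suspension in 0.5% methylcellulose aqueous solution. Plasma drug levels taken 24 h after dosing on days 1, 5 and 10. Exposure figure is from this 2-week repeat-dose toxicity study.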
# [10] = Ratio of drug uptake in high sucrose diet Sprague-Dawley rat liver to eyelid at 10 mg/kg, po treated after 6 hrs; type: ADME, organism-based; conditions: in vivo; method in brief: as §1
# [11] = tested on: Mus musculus; experiment: Antidiabetic activity in high fat diet fed C57BL/6J mouse assessed as reduction in plasma glucose AUC (0 to 120 mins) administered orally as diet mixture for 43 days and measured on day 22 of administration after overnight fasting by OGTT method; type: functional, organism-based
# Method in brief: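 Male? not stated. C57BL/6J mice fed high fat diet for one month, then given compound as HFD admixture (0.0040% or 0.0133%) for ~3 or 10 mg/kg/day over 43 days (10–16 weeks of age); controls on normal chow or HFD. Day 22: overnight fast, glucose load 1 g/kg; plasma glucose at 0, 0.5, 1, 2 h, AUC calculated; n=5–8, mean ± SD, Dunnett's test.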
# [12] = Drug uptake in high sucrose diet Sprague-Dawley rat liver at 10 mg/kg, po treated after 6 hrs; type: ADME, organism-based; conditions: read-out: Drug uptake; method in brief: as §1
# [13] = target: hERG (KCNH2) (Homo sapiens, UniProt Q12809); experiment: Inhibition of human ERG at 10 uM relative to control
# hERG (KCNH2), sequence (Q12809 whole entry): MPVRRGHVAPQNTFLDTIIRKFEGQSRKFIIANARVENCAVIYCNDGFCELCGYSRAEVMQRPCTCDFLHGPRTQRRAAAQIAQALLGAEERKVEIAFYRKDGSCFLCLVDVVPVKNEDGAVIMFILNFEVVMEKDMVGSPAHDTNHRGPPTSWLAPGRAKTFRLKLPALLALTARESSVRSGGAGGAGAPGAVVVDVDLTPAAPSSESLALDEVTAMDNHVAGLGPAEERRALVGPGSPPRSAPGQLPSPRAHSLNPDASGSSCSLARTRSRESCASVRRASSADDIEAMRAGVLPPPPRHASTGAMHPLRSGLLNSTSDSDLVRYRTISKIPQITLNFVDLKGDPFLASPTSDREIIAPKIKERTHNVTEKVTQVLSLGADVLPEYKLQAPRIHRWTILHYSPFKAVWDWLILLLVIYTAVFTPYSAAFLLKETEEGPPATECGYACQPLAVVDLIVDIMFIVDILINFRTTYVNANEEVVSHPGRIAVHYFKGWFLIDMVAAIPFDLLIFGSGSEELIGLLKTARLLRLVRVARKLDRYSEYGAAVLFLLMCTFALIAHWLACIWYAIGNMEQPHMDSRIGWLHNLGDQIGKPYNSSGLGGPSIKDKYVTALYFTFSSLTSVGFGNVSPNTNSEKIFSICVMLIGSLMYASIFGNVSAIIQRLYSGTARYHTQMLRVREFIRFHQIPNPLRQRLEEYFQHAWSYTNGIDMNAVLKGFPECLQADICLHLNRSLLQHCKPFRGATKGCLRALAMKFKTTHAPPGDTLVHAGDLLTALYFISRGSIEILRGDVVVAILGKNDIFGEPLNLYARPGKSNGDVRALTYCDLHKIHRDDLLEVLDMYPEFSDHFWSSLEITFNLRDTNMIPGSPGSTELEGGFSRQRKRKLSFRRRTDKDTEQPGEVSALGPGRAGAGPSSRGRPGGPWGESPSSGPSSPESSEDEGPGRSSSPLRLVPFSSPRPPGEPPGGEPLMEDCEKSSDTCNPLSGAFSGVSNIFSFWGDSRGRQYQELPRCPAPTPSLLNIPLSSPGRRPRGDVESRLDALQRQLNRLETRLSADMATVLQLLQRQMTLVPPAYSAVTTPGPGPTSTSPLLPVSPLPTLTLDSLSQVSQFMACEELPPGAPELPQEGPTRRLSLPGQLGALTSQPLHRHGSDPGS
# [14] = Apparent terminal half life in Sprague-Dawley rat at 10 mg/kg, po; type: ADME, organism-based; conditions: in vivo, read-out: betat1/2(app) (converted)
# Method in brief: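 Two male Sprague-Dawley rats per route, 10 mg/kg po and 1 mg/kg iv. Cmax, tmax, terminal-phase half-life and AUC0-inf were taken from plasma concentration–time curves. Bioavailability was derived from the po and iv data.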
# [15] = target: T2, Stearoyl-CoA desaturase (Homo sapiens, UniProt O00767); experiment: Inhibition of recombinant human SCD1 expressed in baculovirus expression system assessed as reduction in [3H]H2O production using stearoyl [9,10-3H]CoA as substrate in presence of NADH incubated for 30 mins by scintillation counting method
# T2 sequence (O00767 whole entry): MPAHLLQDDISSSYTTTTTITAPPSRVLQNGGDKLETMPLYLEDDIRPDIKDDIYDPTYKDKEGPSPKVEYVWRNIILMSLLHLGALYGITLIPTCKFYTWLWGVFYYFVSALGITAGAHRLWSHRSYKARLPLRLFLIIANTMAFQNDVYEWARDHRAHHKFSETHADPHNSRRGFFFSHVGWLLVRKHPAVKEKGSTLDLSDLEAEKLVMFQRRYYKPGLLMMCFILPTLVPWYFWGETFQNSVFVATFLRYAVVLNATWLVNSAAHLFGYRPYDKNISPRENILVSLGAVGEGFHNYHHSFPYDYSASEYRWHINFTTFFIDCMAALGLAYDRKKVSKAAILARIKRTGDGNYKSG
# Method in brief: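 Desaturation of [9,10-3H]stearoyl-CoA measured as released [3H]H2O. Water was separated from charcoal-adsorbed substrate by filtration and counted by scintillation. Remaining activity = (compound − background)/(control − background). DMSO wells served as control and pre-stopped wells as background. IC50 was interpolated from the two points bracketing 50%.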
# [16] = tested on: Mus musculus; experiment: Antiobesity activity in high fat diet fed C57BL/6J mouse assessed as reduction in diet-induced body weight gain administered orally as diet mixture for 43 days; type: functional, organism-based
# Method in brief: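 C57BL/6J mice, individually housed, fed HFD for one month, then given HFD admixed with drug (0.0040% for 3 mg/kg/day, 0.0133% for 10 mg/kg/day) for 43 days, from 10 to 16 weeks of age. Chow-fed normal group as control. Body weight measured every 3–4 days. Mean ± SD, n=5–8. Dunnett's test versus HFD control.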
# Cytochrome P450 3A4, sequence (P08684 whole entry): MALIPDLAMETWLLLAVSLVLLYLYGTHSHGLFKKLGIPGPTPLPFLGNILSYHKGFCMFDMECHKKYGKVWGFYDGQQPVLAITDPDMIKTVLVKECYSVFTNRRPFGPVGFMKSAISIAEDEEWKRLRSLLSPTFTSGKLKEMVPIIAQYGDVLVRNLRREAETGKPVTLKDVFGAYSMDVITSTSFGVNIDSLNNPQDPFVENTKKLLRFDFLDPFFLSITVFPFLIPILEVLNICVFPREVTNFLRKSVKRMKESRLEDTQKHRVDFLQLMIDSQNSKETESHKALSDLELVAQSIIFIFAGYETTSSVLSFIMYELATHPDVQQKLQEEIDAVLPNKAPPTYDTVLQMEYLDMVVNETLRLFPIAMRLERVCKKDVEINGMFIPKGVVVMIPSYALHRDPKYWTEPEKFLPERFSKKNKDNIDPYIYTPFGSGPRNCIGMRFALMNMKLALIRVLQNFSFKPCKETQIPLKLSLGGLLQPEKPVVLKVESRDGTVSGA
structure (smiles),measurement,setting,value
CCCCc1ccccc1NCc1ccc(C(=O)Nc2nc(CC(=O)O)cs2)s1,IC50,[1],> 50 µM
same,NOAEL at 336 h,[2],100 mg/kg
same,Activity,[3],13%
same,IC50,[4],> 50 µM
same,concentration at 6 h,[5],160 nM
same,IC50,[6],> 50 µM
same,clearance,[7],3.5 mL/min/kg
same,IC50,[8],> 50 µM
same,AUC,[9],179 µM·h
same,Ratio,[10],6.3
same,Activity,[11],Dose-dependent effect
same,concentration at 6 h,[12],1000 nM
same,inhibition at 10 µM,[13],14.7%
same,half-life,[14],4.7 h
same,IC50,[15],0.0088 µM
same,Activity,[16],Dose-dependent effect
